Measured values reported in ChEMBL document CHEMBL2331309, “2,3-Diarylpropenoic acids as selective non-steroidal inhibitors of type-5 17β-hydroxysteroid dehydrogenase (AKR1C3)” (Eur J Med Chem, 2013).
Where a chain is given by its changes, count along the chain named. The source made the active and inactive calls. The rule behind the calls is not given here.

Tests used:
[1] = biological target: T1, Aldo-keto reductase family 1 member C2 (Homo sapiens, UniProt P52895); experiment: Inhibition of recombinant AKR1C2 (unknown origin) assessed as decrease in oxidation of 1-acenaphthenol substrate by spectrophotometric analysis
T1 sequence (P52895 whole entry): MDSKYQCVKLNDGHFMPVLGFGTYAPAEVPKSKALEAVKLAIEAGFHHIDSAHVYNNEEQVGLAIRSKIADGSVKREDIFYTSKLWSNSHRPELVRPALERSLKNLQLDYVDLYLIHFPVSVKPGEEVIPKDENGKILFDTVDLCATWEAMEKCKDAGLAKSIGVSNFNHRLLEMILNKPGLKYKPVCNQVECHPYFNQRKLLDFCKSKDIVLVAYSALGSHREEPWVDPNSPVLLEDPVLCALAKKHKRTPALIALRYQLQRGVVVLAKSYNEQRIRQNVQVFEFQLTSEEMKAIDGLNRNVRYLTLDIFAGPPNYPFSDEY
In short: (§1)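 IC50 measured for compounds giving over 50% inhibition at 100 μM. Assay uses 1-acenaphthenol oxidation with 2.3 mM NAD⁺ in pH 9.0 100 mM phosphate buffer with 0.005% Triton X-114 and 5% DMSO. AKR1C1 runs at 30 μM substrate and 0.3 μM enzyme; AKR1C2 at 50 μM substrate and 0.2 μM enzyme. Initial rates come from NADH at 340 nm. IC50 is read from log[inhibitor] versus % inhibition plots.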

[2] = biological target: T2, Aldo-keto reductase family 1 member C2 (Homo sapiens) (UniProt P52895); experiment: Inhibition of recombinant AKR1C2 (unknown origin) assessed as decrease in oxidation of 1-acenaphthenol substrate at 100 uM by spectrophotometric analysis
T2 sequence (whole entry): T1 sequence (P52895 whole entry)
In short: (§2)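 Single-point screen at 100 μM compound. Recombinant enzyme oxidizes 1-acenaphthenol with 2.3 mM NAD⁺ in 100 mM phosphate buffer pH 9.0, 0.005% Triton X-114, 5% DMSO. AKR1C1: 30 μM substrate (Km), 0.3 μM enzyme. AKR1C2: 50 μM substrate (Km), 0.2 μM enzyme. NADH formation read at 340 nm from initial velocities. Result given as % inhibition.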

[3] = biological target: T3, Aldo-keto reductase family 1 member C1 (Homo sapiens) (UniProt Q04828); experiment: Inhibition of human recombinant AKR1C1 expressed in Escherichia coli assessed as decrease in oxidation of 1-acenaphthenol substrate at 100 uM by spectrophotometric analysis; in short: as §2
T3 sequence (whole entry): T1 sequence (P52895 whole entry) with V38T, H47R, V54L, S87C, M151V, H170R, L172Q

[4] = biological target: T4, Aldo-keto reductase family 1 member C1 (Homo sapiens, UniProt Q04828); experiment: Inhibition of human recombinant AKR1C1 expressed in Escherichia coli assessed as decrease in oxidation of 1-acenaphthenol substrate by spectrophotometric analysis; in short: as §1
T4 sequence (Q04828 whole entry): T1 sequence (P52895 whole entry) with V38T, H47R, V54L, S87C, M151V, H170R, L172Q

[5] = biological target: T5, Aldo-keto reductase family 1 member C3 (Homo sapiens, UniProt P42330); experiment: Inhibition of recombinant AKR1C3 (unknown origin) assessed as decrease in oxidation of 1-acenaphthenol substrate by spectrophotometric analysis
T5 sequence (P42330 whole entry): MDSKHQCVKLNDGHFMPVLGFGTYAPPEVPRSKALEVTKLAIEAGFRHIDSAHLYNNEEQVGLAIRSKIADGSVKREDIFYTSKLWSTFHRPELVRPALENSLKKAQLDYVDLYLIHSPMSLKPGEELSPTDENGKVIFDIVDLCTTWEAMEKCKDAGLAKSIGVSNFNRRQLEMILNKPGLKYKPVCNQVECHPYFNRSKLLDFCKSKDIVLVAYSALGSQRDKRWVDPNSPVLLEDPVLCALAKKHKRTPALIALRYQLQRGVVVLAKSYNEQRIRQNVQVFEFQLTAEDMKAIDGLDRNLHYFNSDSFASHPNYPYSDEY

Row | Compound | IC50 [1] [µM] | inhibition [2] | inhibition [3] | IC50 [4] [µM] | IC50 [5] [µM]
1 | CSc1ccc(/C=C(/C(=O)O)c2ccccc2)cc1 | 41.2 | 59.1% | 87% | 12.3 | 30.2
2 | CSc1ccc(/C=C(/C(=O)O)c2cccc(Cl)c2)cc1 | 20.8 | 78.3% | 81.7% | 19.1 | 17
3 | CS(=O)(=O)c1ccc(/C(=C\c2cccc(O)c2)C(=O)O)cc1 |  | inactive | inactive |  | 
4 | COc1cc(/C(=C\c2cccc3ccccc23)C(=O)O)cc(OC)c1OC |  | 13.8% | 6.4% |  | 
5 | O=C(O)/C(=C/c1ccccc1)c1ccccc1 |  | 47.5% | 90.1% | 7.9 | 
6 | CSc1ccc(/C=C(/C(=O)O)c2ccc(Cl)cc2)cc1 | 27.3 | 75.2% | 88.1% | 6.6 | 8.3
7 | CS(=O)(=O)c1ccc(/C=C(/C(=O)O)c2ccc(F)cc2)cc1 | 44.6 | 69.7% | 86.1% | 23.3 | 
8 | COc1cc(/C=C(/C(=O)O)c2ccc(S(C)(=O)=O)cc2)cc(OC)c1OC |  | inactive | inactive |  | 
9 | CS(=O)(=O)c1ccc(/C(=C\c2cccc(Cl)c2)C(=O)O)cc1 |  | 43% | 44.5% |  | 16.8
10 | COc1ccc(/C=C(/C(=O)O)c2cc(OC)c(OC)c(OC)c2)cc1 |  | 4.3% | 15.1% |  | 
11 | CS(=O)(=O)c1ccc(/C=C(/C(=O)O)c2ccc3c(c2)OCO3)cc1 |  | 24.2% | 45.2% |  | 
12 | CS(=O)(=O)c1ccc(/C=C(/C(=O)O)c2ccc(S(C)(=O)=O)cc2)cc1 |  | inactive | inactive |  | 51
13 | CS(=O)(=O)c1ccc(/C(=C\c2ccc(O)c(O)c2)C(=O)O)cc1 |  | 27.2% | 46.5% |  | 33.1
14 | CS(=O)(=O)c1ccc(/C=C(/C(=O)O)c2cccc(Cl)c2)cc1 | 23.1 | 66.4% | 75.9% | 19.3 | 76.7
15 | CC(=O)O[C@]1(C(C)=O)CC[C@H]2[C@@H]3C[C@H](C)C4=CC(=O)CC[C@]4(C)[C@H]3CC[C@@]21C [MEDROXYPROGESTERONE ACETATE] | 4.1 |  |  | 1.8 | 0.3
16 | CS(=O)(=O)c1ccc(/C(=C\c2ccc(Br)cc2)C(=O)O)cc1 |  | 19.2% | 28.7% |  | 4.9
17 | COc1cc(/C(=C\c2cccc(OC(C)=O)c2)C(=O)O)cc(OC)c1OC |  | 27% | 40% |  | 
18 | COc1cc(/C(=C\c2cccc(F)c2)C(=O)O)cc(OC)c1OC | 77 | 55.9% | 7.8% |  | 
19 | COc1ccc(/C=C(/C(=O)O)c2ccc(S(C)(=O)=O)cc2)cc1 |  | inactive | inactive |  | 36.9
20 | CS(=O)(=O)c1ccc(/C(=C\c2ccc(F)cc2)C(=O)O)cc1 |  | 9.2% | 21% |  | 43.1
21 | COc1ccc(/C=C(/C(=O)O)c2cc(OC)c(OC)c(OC)c2)cc1O |  | 20.6% | 14.4% |  | 121

Row | Compound | IC50 [1] [µM] | inhibition [2] | inhibition [3] | IC50 [4] [µM] | IC50 [5] [µM]
22 | CSc1ccc(/C=C(/C(=O)O)c2ccc(S(C)(=O)=O)cc2)cc1 |  | 14.4% | 43.8% |  | 5.8
23 | COc1ccc(/C=C(/C(=O)O)c2cc(OC)c(OC)c(OC)c2)cc1OC(C)=O |  | 3.2% | 8% |  | 
24 | CS(=O)(=O)c1ccc(/C(=C\c2ccccc2)C(=O)O)cc1 |  | 27.3% | 26.3% |  | 69.8
25 | CC(=O)NS(=O)(=O)c1ccc(/C=C(/C(=O)O)c2ccccc2)cc1 | 25.2 | 87.3% | 97.8% | 8.7 | 
26 | CS(=O)(=O)c1ccc(/C(=C\c2ccc(O)cc2)C(=O)O)cc1 |  | inactive | inactive |  | 
27 | CS(=O)(=O)c1ccc(/C=C(/C(=O)O)c2ccc(Cl)cc2)cc1 | 26.9 | 63.4% | 89.6% | 15.7 | 86.6
28 | CC(=O)NS(=O)(=O)c1ccc(/C=C(/C(=O)O)c2ccc(S(C)(=O)=O)cc2)cc1 |  | 10.6% | 5.9% |  | 
29 | Cc1ccc(/C=C(/C(=O)O)c2ccc(S(C)(=O)=O)cc2)cc1 |  | 1.1% | inactive |  | 13.4
30 | CSc1ccc(-c2ccc(/C=C(/C(=O)O)c3ccc(S(C)(=O)=O)cc3)cc2)cc1 |  | 57.4% | 64.7% |  | 
31 | COc1ccc(/C=C(/C(=O)O)c2cc(OC)c(OC)c(OC)c2)cc1F |  | 9.9% | -5.2% |  | 
32 | CS(=O)(=O)c1ccc(/C(=C\c2ccc(Cl)cc2)C(=O)O)cc1 |  | 24.3% | 34.7% |  | 10.8
33 | COc1ccc(/C=C(/C(=O)O)c2cccc3ccccc23)cc1OC | 24.2 | 77.8% | 29.4% |  | 128
34 | CS(=O)(=O)c1ccc(/C(=C\c2ccc(C(F)(F)F)cc2)C(=O)O)cc1 |  | 18.4% | 3.5% |  | 23.3
35 | CS(=O)(=O)c1ccc(/C(=C\c2cccc(F)c2)C(=O)O)cc1 |  | 27% | 15.4% |  | 38.9
36 | CS(=O)(=O)c1ccc(/C=C(/C(=O)O)c2ccccc2)cc1 | 34.4 | 61.4% | 77.6% | 30.8 | 139
37 | CS(=O)(=O)c1ccc(/C(=C\c2cccc(Br)c2)C(=O)O)cc1 | 74.3 | 58.3% | 34.8% |  | 13.6
38 | CCc1ccc(/C=C(/C(=O)O)c2ccc(S(C)(=O)=O)cc2)cc1 |  | inactive | inactive |  | 13.6
39 | COc1ccc(/C=C(/C(=O)O)c2ccc3ccccc3c2)cc1OC |  | 39.6% | 9.7% |  | 38.7
40 | COc1cc(/C(=C\c2ccc3ccccc3c2)C(=O)O)cc(OC)c1OC |  | 15.9% | 9.6% |  | 
41 | COc1ccc(/C=C(/C(=O)O)c2cc(OC)c(OC)c(OC)c2)cc1OC |  | 0.6% | 6.1% |  | 
